Tests used:
MCF7 [1] = test: Growth inhibition of human MCF7 cells after 5 days by MTT assay; format: functional; conditions: MCF7, 120 h
MDA-MB-231 = test: Growth inhibition of human MDA-MB-231 cells after 5 days by MTT assay; format: functional; conditions: MDA-MB-231, 120 h
MCF7 [2] = test: Growth inhibition of human MCF7 cells expressing HOX-B7 after 5 days by MTT assay; format: functional; conditions: MCF7, 120 h
PC-3 [3] = test: Growth inhibition of human PC3 cells after 5 days by MTT assay; format: functional; conditions: PC-3, 120 h
In short: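 PC-3 cells in RPMI 1640 with 10% FBS and 1% penicillin/streptomycin (37 °C, 5% CO2) were seeded at 2 × 10⁴/well and allowed to adhere 24 h. They were dosed over a concentration range in 10% DMSO/90% ethanol for 5 days, with drug and medium renewed on day 3. MTT (0.5 mg/mL) was added for 2 h, formazan dissolved in DMSO, and A560 read. Triplicate wells, ≥3 experiments; GI50 from nonlinear regression.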

Serum = test: Stability in 80% human serum in 0.02 M phosphate buffer at pH 7.2 after 24 hrs; format: ADME, cell-free; conditions: pH 7.2, 24 h
In short: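 Each agent was incubated 24 h at 37 °C in 80% human serum containing 20% 0.02 M phosphate buffer, pH 7.2. Samples were extracted and analysed by reverse-phase C18 HPLC with photodiode-array detection: 350 nm for ATRA and prodrugs, 245 nm for HDIs. The gradient ran from 20 mM ammonium acetate/methanol (50:50) to methanol at 0.8 mL/min.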

MCF7 [4] = test: Growth inhibition of human tamoxifen-resistant MCF7 cells after 5 days by MTT assay; format: functional; conditions: MCF7, 120 h
PC-3 [5] = test: Growth inhibition of human PC3 cells at 20 uM after 5 days by MTT assay; format: functional; conditions: PC-3, 120 h
In short: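 PC-3 cells in RPMI 1640 with 10% FBS were seeded at 2 × 10⁴/well, adhered 24 h, then given a single 20 µM concentration in 10% DMSO/90% ethanol for 5 days, with renewal on day 3. Growth was read by MTT (0.5 mg/mL, 2 h, formazan in DMSO, A560). Triplicate wells; at least three independent experiments.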

MCF7 [6] = test: Growth inhibition of long-term letrozole cultured human MCF7 cells after 5 days by MTT assay; format: functional; conditions: MCF7, 120 h

| SMILES | GI50 (MCF7 [1]) [µM] | GI50 (MDA-MB-231) [µM] | GI50 (MCF7 [2]) [µM] | GI50 (PC-3 [3]) [µM] | Stability (Serum) | GI50 (MCF7 [4]) [µM] | GI50 (MCF7 [6]) [µM] | inhibition at 20 µM (PC-3 [5]) [%] |
| --- | --- | --- | --- | --- | --- | --- | --- | --- |
| CCCC(=O)[O-].[Na+] [SODIUM BUTYRATE] |  | > 1000 |  | 72.4 |  |  |  |  |
| NCC(=O)Nc1ccccc1NC(=O)c1ccc(CNC(=O)OCc2cccnc2)cc1 |  |  |  |  | Stable |  |  |  |
| CC1=C(/C=C/C(C)=C/C=C/C(C)=C/C(=O)OCOC(=O)NCC(=O)Nc2ccccc2NC(=O)c2ccc(CNC(=O)OCc3cccnc3)cc2)C(C)(C)CCC1 | 0.15 | 0.94 | 0.006 | 0.04 |  | 0.02 | 0.02 |  |
| CC1=C(/C=C/C(C)=C/C=C/C(C)=C/C(=O)O)C(C)(C)CCC1 [TRETINOIN] |  | 10.8 |  | 7.6 |  |  |  |  |

Further molecules by falling GI50 (MDA-MB-231), results first:

| GI50 (MCF7 [1]) [µM] | GI50 (MDA-MB-231) [µM] | GI50 (MCF7 [2]) [µM] | GI50 (PC-3 [3]) [µM] | Stability (Serum) | GI50 (MCF7 [4]) [µM] | GI50 (MCF7 [6]) [µM] | SMILES | inhibition at 20 µM (PC-3 [5]) [%] |
| --- | --- | --- | --- | --- | --- | --- | --- | --- |
| 0.25 | 0.63 | 1.2 | 4.27 | Stable | 0.17 |  | CC(=O)Nc1ccc(C(=O)Nc2ccccc2NC(=O)CNC(=O)OCOC(=O)/C=C(C)/C=C/C=C(C)/C=C/C2=C(C)CCCC2(C)C)cc1 |  |
| 0.06 | 0.17 | 0.72 | 0.18 | Stable | 0.21 |  | CC1=C(/C=C/C(C)=C/C=C/C(C)=C/C(=O)Oc2ccc(COC(=O)Nc3ccccc3NC(=O)c3ccc(CNC(=O)OCc4cccnc4)cc3)cc2)C(C)(C)CCC1 |  |
|  | 0.17 |  | 0.29 |  |  |  | CC(=O)Nc1ccc(C(=O)Nc2ccccc2N)cc1 [TACEDINALINE] |  |
| 0.52 | 0.02 | 8.13 | 0.87 | Stable | 0.08 |  | CC(=O)Nc1ccc(C(=O)Nc2ccccc2NC(=O)OCc2ccc(OC(=O)/C=C(C)/C=C/C=C(C)/C=C/C3=C(C)CCCC3(C)C)cc2)cc1 |  |
|  | 0.01 |  | 1.02 | Stable |  |  | CCCC(=O)OCc1ccc(OC(=O)/C=C(C)/C=C/C=C(C)/C=C/C2=C(C)CCCC2(C)C)cc1 | 80 |
